Experimental data published in ChEMBL document CHEMBL4033611, “Chlorinated Dehydrocurvularins and Alterperylenepoxide A from Alternaria sp. AST0039, a Fungal Endophyte of Astragalus lentiginosus” (J Nat Prod, 2017).
pIC50: −log10 of the molar value. Active and inactive are the calls of the source. The calls are words filed in the database; no cut-off is given here. Peptide text beside a SMILES is read from it. * marks the point of attachment. Cbz = O=C(OCc1ccccc1)*

Experiments:
[1] = system: NCI-H460; assay: Cytotoxicity against human NCI-H460 cells after 72 hrs by resazurin/AlamarBlue dye-based fluorescence assay; assay type: functional, cell-based; conditions: NCI-H460, 72 h
Procedure, shortened: (§1)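 Serial dilutions of compound or DMSO vehicle added to triplicate wells in RPMI-1640 with 10% FBS, 72 h at 37 °C. Resazurin (AlamarBlue) dye then added at 1:10 dilution, 4 h more at 37 °C, fluorescence read at Ex/Em 560/590. Mean fluorescence per well compared with DMSO-treated wells as relative viable cell number; doxorubicin positive control.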

[2] = system: SF-268; assay: Cytotoxicity against human SF268 cells after 72 hrs by resazurin/AlamarBlue dye-based fluorescence assay; assay type: functional, cell-based; conditions: SF-268, 72 h; procedure, shortened: as §1
[3] = system: MCF7; assay: Cytotoxicity against human MCF7 cells after 72 hrs by resazurin/AlamarBlue dye-based fluorescence assay; assay type: functional, cell-based; conditions: MCF7, 72 h; procedure, shortened: as §1
[4] = system: PC-3M; assay: Cytotoxicity against human PC3M cells after 72 hrs by resazurin/AlamarBlue dye-based fluorescence assay; assay type: functional, cell-based; procedure, shortened: as §1
[5] = system: MDA-MB-231; assay: Cytotoxicity against human MDA-MB-231 cells after 72 hrs by resazurin/AlamarBlue dye-based fluorescence assay; assay type: functional, cell-based; conditions: MDA-MB-231, 72 h; procedure, shortened: as §1
[6] = system: Fibroblast; assay: Induction of heat-shock response in mouse fibroblasts harboring reporter construct encoding enhanced green fluorescent protein at 5 uM after overnight incubation by fluorescence assay; assay type: functional, cell-based
Procedure, shortened: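 Stably transfected reporter fibroblasts (EGFP driven by a minimal consensus heat-shock element) were seeded at 20 000 cells/well and left to attach overnight. Serial 2-fold dilutions of compound were added in triplicate, with DMSO vehicle (≤0.1%) as the negative control. After overnight incubation the cells were rinsed and read in PBS at Ex 485/Em 525 nm. Mean fluorescence ± SD was expressed relative to DMSO.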

[7] = target: Transitional endoplasmic reticulum ATPase (Homo sapiens) (UniProt P55072); assay: Inhibition of p97 in human MDA-MB-231 cells assessed as UPR activation by measuring increase in CHOP protein levels up to 20 uM after 8 hrs by Western blot analysis; assay type: cell-based
Procedure, shortened: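 MDA-MB-231 cells were treated for 8 h in DMEM with 10% FBS, then harvested in SDS sample buffer, sonicated and cleared. Lysates were run on 4–20% SDS-PAGE and transferred to nitrocellulose. Blots were blocked in 5% milk and probed for CHOP, XBP1s and ATF4 (1:1000), with β-actin as loading control. Detection was by chemiluminescence. DMSO served as negative control, with CB-5083 (1.0 μM) and MG132 (5.0 μM) as comparators.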

[8] = species: Homo sapiens; assay: Inhibition of proteasome in human MDA-MB-231 cells assessed as increase in CHOP protein levels at 5 uM after 8 hrs by Western blot analysis; assay type: cell-based
Procedure, shortened: (§2)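 Cells treated for 8 h in DMEM with 10% FBS, with DMSO negative control, CB-5083 (1.0 μM) positive control and MG132 (5.0 μM) comparator. Lysed by sonication in SDS sample buffer and run on 4–20% SDS-PAGE. Immunoblotted with anti-XBP1s, ATF4, CHOP (1:1000) and β-actin loading control, then HRP secondaries (1:3000) and chemiluminescence.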

[9] = species: Homo sapiens; assay: Inhibition of proteasome in human MDA-MB-231 cells assessed as increase in XBP1 protein levels up to 20 uM after 8 hrs by Western blot analysis; assay type: cell-based; procedure, shortened: as §2
[10] = species: Homo sapiens; assay: Inhibition of proteasome in human MDA-MB-231 cells assessed as UPR activation by measuring increase in ATF4 protein levels up to 20 uM after 8 hrs by Western blot analysis; assay type: cell-based; procedure, shortened: as §2
[11] = system: Fibroblast; assay: Induction of heat-shock response in mouse fibroblasts harboring reporter construct encoding enhanced green fluorescent protein at 1.25 to 5 uM after overnight incubation by fluorescence assay; assay type: functional, cell-based
Procedure, shortened: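 Reporter fibroblasts carry EGFP driven by a minimal consensus heat-shock element. Seeded at 20 000 cells/well and attached overnight. Serial 2-fold dilutions added in triplicate, with DMSO (≤0.1%) as negative control and monocillin I as positive control. Incubated overnight, rinsed with PBS, fluorescence read at 485/525 nm. Reported as mean ± SD of triplicates, also as a percentage of the DMSO control; three independent experiments.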

[12] = species: Homo sapiens; assay: Inhibition of proteasome in human MDA-MB-231 cells assessed as increase in CHOP protein levels up to 20 uM after 8 hrs by Western blot analysis; assay type: cell-based; procedure, shortened: as §2

Chain of Transitional endoplasmic reticulum ATPase (Homo sapiens) (P55072 2-806 limits assumed): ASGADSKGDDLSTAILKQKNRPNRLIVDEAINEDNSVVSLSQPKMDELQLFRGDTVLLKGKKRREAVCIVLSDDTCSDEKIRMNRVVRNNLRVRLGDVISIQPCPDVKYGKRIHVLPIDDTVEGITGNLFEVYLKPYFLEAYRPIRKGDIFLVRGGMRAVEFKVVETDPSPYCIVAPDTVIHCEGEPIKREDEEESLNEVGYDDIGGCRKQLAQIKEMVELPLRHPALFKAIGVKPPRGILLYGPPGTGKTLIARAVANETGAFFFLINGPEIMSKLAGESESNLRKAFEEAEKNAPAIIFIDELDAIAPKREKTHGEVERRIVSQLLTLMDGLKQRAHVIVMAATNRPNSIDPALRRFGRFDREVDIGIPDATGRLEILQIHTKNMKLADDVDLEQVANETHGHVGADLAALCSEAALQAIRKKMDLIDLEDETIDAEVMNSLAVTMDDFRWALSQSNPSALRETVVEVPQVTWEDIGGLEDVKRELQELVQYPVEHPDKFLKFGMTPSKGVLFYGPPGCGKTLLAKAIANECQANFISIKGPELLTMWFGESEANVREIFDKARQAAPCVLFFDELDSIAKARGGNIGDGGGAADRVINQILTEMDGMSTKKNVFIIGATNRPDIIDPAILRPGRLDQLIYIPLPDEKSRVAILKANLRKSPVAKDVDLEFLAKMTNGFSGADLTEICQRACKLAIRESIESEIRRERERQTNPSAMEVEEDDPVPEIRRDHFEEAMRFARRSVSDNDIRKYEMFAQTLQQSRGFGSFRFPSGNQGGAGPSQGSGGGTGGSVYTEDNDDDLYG

C[C@H]1CCC/C=C/C(=O)c2c(cc(O)c(Cl)c2O)CC(=O)O1
pIC50 [1]: 5.84
pIC50 [2]: 5.85
pIC50 [3]: 5.70
pIC50 [4]: 5.77
pIC50 [5]: 5.53
Activity [6]: Active

C[C@H]1CCC/C=C/C(=O)c2c(O)c(Cl)c(O)c(Cl)c2CC(=O)O1
Activity [6]: Active
inhibition [7]: Active

CC(C)C[C@@H](C=O)NC(=O)[C@H](CC(C)C)NC(=O)[C@H](CC(C)C)NC(=O)OCc1ccccc1 (Cbz-Leu-Leu-Leu-aldehyde)
inhibition [8]: Active

C[C@H]1CCC/C=C/C(=O)c2c(O)cc(O)cc2CC(=O)O1 [DEHYDROCURVULARIN]
pIC50 [1]: 5.45
pIC50 [2]: 5.33
pIC50 [4]: 5.35
pIC50 [5]: < 5.30
inhibition [9]: Active
inhibition [10]: Active
Activity [11]: Active
inhibition [12]: Active

COc1cccc2c1C(=O)c1c(O)c3c(c(O)c1C2=O)C[C@@](O)(C(=O)CO)C[C@@H]3O[C@H]1C[C@H](N)[C@H](O)[C@H](C)O1 [DOXORUBICIN]
pIC50 [4]: 6.62
